A word on the CLint scaled: it is the capacity of the preparation to metabolise the compound, expressed as a volume cleared per time. As a reminder, the inhibition is how much of the control response was suppressed. A word on the logP: it is a log measure of how a compound divides between an organic and an aqueous phase. Low values mean lower lipophilicity, high ones higher lipophilicity.

The source of these data is ChEMBL document CHEMBL4118269 (J Med Chem, 2018).

Data set [1] in a line: in vitro. As to conditions: CD-1, mouse, liver microsomes. (In general: Microsomes from liver hold many membrane-bound enzymes, among them those of drug oxidation.)
The nature of data set [2]: Half life in CD-1 mouse liver microsomes at 1 uM preincubated for 5 mins followed by NADPH addition measured up to 45 mins by LC-MS/MS analysis. As to conditions: 0.75 h. It is filed as ADME, microsome. Put shortly: (§1)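 Pooled liver microsomes (0.5 mg/mL; male CD-1 mouse, male Sprague Dawley rat, or mixed-gender human) with 1 μM compound in 100 mM potassium phosphate pH 7.4, 3 mM MgCl2, 37 °C with shaking. 5 min preincubation, then 1 mM NADPH. Aliquots at 0, 3, 7, 15, 25, 45 min quenched in cold CH3CN with carbamazepine internal standard, then LC/MS/MS. Triplicate; T1/2 = ln2/k from the slope of ln % remaining versus time.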

The nature of data set [3]: in vitro. As to conditions: CD-1, mouse, liver microsomes. The source holds these as a separate data set.
Data set [4] can be described thus: in vitro. As to conditions: Sprague-Dawley, rat, liver microsomes.
The nature of data set [5]: in vitro. As to conditions: human, liver microsomes.
The nature of data set [6]: Half life in human liver microsomes at 1 uM preincubated for 5 mins followed by NADPH addition measured up to 45 mins by LC-MS/MS analysis. It is filed as ADME, microsome. Conditions: 0.75 h. Put shortly:
as §1

Data set [7] is described as follows: Half life in Sprague-Dawley rat liver microsomes at 1 uM preincubated for 5 mins followed by NADPH addition measured up to 45 mins by LC-MS/MS analysis. It is filed as ADME, microsome. Conditions: 0.75 h. Put shortly:
as §1

Data set [8] in a line: in vitro. As to conditions: human, liver microsomes. The source holds these as a separate data set.
The target of data set [9] is Lanosterol 14-alpha demethylase (Aspergillus) (UniProt B8NUK6+Q9P8R0+G4WW85). The data set can be described thus: Inhibition of Aspergillus fumigatus CYP51 assessed as reduction in [3-3H]eburicol 14alpha-demethylation at 0.75 uM preincubated for 60 secs followed by NADPH addition measured after 60 mins by RP-HPLC analysis relative to control. The procedure, abridged:
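E. coli-expressed, purified CYP51 (0.5 μM) with rat NADPH-P450 reductase (1.0 μM), 100 μM dilauroylphosphatidylcholine, isocitrate dehydrogenase/isocitrate NADPH regeneration, in 50 mM K phosphate pH 7.2 with 10% glycerol and 0.1% Triton X-100. [3-3H]eburicol 25 μM final, inhibitor 0.75 μM final (1.5:1:50 inhibitor:enzyme:substrate), 37 °C. Started with 100 μM NADPH, 60 min, EtOAc extraction, radio-HPLC. Percent inhibition, triplicate, mean ± SD.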

Data set [10] in a line: in vitro. Conditions: Sprague-Dawley, rat, liver microsomes. The source holds these as a separate data set.
Data set [11] deals with Lanosterol 14-alpha demethylase (Candida albicans (strain SC5314 / ATCC MYA-2876) (Yeast), UniProt P10613). In words: Inhibition of Candida albicans CYP51 assessed as reduction in [3-3H]lanosterol 14alpha-demethylation at 0.75 uM preincubated for 60 secs followed by NADPH addition measured after 60 mins by RP-HPLC analysis relative to control. Conditions: 1 h. Put shortly:
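C. albicans CYP51 expressed in E. coli and purified, 0.5 μM, with 1.0 μM rat NADPH-P450 reductase, dilauroylphosphatidylcholine and isocitrate dehydrogenase/isocitrate regeneration in 50 mM potassium phosphate pH 7.2, 10% glycerol, 0.1% Triton X-100. Substrate 25 μM final; inhibitor:enzyme:substrate 1.5:1:50. 37 °C, started with 100 μM NADPH. Sterols extracted with EtOAc, radio-HPLC. Triplicate, mean ± SD.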

The nature of data set [12]: Lipophilicity, log P of the compound. It is filed as physicochemical. As to conditions: octanol/water.

Sequence of Lanosterol 14-alpha demethylase (P10613 whole entry): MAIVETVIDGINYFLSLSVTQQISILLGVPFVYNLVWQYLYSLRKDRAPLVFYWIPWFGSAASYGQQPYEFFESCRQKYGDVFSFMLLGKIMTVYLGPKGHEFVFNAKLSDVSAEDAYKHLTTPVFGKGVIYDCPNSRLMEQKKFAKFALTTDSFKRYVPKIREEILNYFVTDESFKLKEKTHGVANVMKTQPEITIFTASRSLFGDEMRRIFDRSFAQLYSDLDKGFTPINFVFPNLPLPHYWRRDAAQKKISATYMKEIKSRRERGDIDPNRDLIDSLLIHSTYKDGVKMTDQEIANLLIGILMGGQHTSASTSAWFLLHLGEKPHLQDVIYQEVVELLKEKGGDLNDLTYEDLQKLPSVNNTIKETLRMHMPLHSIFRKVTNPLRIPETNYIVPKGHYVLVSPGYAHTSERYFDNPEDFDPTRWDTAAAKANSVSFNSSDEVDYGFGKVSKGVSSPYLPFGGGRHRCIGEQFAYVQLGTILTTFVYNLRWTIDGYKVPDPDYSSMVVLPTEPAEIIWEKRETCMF

As to `O=C(N[C@@H](Cn1ccnc1)c1ccc(Cl)cc1Cl)c1ccc(-c2nnc(-c3cc(F)cc(OCC(F)(F)F)c3)o2)cc1`, the CLhep predicted at 0.75 h, 1 µM was 43.6 mL/min/kg in data set [1], 29 mL/min/kg in data set [4] and 7.33 mL/min/kg in data set [8]. Besides, the values for the t1/2 in data set [2], in data set [6] and in data set [7] were 1.08 h, 1.85 h and 0.933 h, respectively. Besides, the CLint scaled at 0.75 h, 1 µM in data set [3] is 84.7 mL/min/kg; in [5], 11.3 mL/min/kg; in data set [10], 50.4 mL/min/kg. For the same molecule, the inhibition in data set [9] was found to be 51%. In [11], the inhibition at 0.75 µM came out at 65%. The logP in [12] was 5.58.
For `O=C(N[C@@H](Cn1ccnc1)c1ccc(Cl)cc1Cl)c1ccc(-c2nnc(-c3ccc(Cl)c(Cl)c3)o2)cc1`, the CLhep predicted at 0.75 h, 1 µM in [1] is 49 mL/min/kg; in [4], 35 mL/min/kg; in data set [8], 7.39 mL/min/kg. For the same molecule, the values for the t1/2 in [2], in data set [6] and in data set [7] were 0.85 h, 1.83 h and 0.667 h, respectively. Moreover, the results for the intrinsic metabolic clearance (CLint scaled) at 0.75 h, 1 µM in data set [3], in data set [5] and in data set [10] were 107 mL/min/kg, 11.4 mL/min/kg and 70 mL/min/kg, respectively. Besides, the inhibition in data set [9] was determined as 55%. For the same molecule, in [11], the inhibition at 0.75 µM is 92%. For the same molecule, the logP in data set [12] amounted to 5.68.
`O=C(N[C@@H](Cn1ccnc1)c1ccc(Cl)cc1Cl)c1ccc(-c2nnc(-c3ccc(-c4ccccn4)cc3)o2)cc1`: the results for the CLhep predicted at 0.75 h, 1 µM in [1], in data set [4] and in [8] were 46 mL/min/kg, 40 mL/min/kg and 7.15 mL/min/kg, respectively. In addition, the t1/2 in [2] came out at 0.95 h; in [6] it was 1.92 h; in data set [7] it was 0.5 h. The CLint scaled at 0.75 h, 1 µM in data set [3] was determined as 95 mL/min/kg; in [5] it was 10.8 mL/min/kg; in data set [10], 94 mL/min/kg. Further, the inhibition in data set [9] amounted to 23%. Besides, the inhibition at 0.75 µM in data set [11] was found to be 66%. For the same molecule, the logP in data set [12] is 5.33.
For `CS(=O)(=O)c1ccc(-c2nnc(-c3ccc(C(=O)N[C@@H](Cn4ccnc4)c4ccc(Cl)cc4Cl)cc3)o2)cc1Cl`, the values for the CLhep predicted at 0.75 h, 1 µM in data set [1], in data set [4] and in data set [8] were 34.5 mL/min/kg, 42 mL/min/kg and 6.45 mL/min/kg, respectively. Moreover, the t1/2 stood at 1.62 h in data set [2], 2.23 h in [6] and 0.45 h in [7]. The results for the CLint scaled at 0.75 h, 1 µM in data set [3], in data set [5] and in [10] were 56 mL/min/kg, 9.31 mL/min/kg and 104 mL/min/kg, respectively. Further, the inhibition in data set [9] turned out to be 32%. Moreover, the inhibition at 0.75 µM in data set [11] worked out at 53%. The logP in data set [12] worked out at 3.83.
Turning to `O=C(N[C@@H](Cn1ccnc1)c1ccc(Cl)cc1Cl)c1ccc(-c2nnc(-c3cc(-c4ccccn4)ccc3F)o2)cc1`, the CLhep predicted at 0.75 h, 1 µM was 65 mL/min/kg in data set [1], 29 mL/min/kg in data set [4] and 6.85 mL/min/kg in data set [8]. The t1/2 stood at 0.383 h in data set [2], 2.05 h in [6] and 0.95 h in data set [7]. Also, the CLint scaled at 0.75 h, 1 µM in data set [3] amounted to 238 mL/min/kg; in [5], 10.2 mL/min/kg; in [10] it was 49.4 mL/min/kg. Also, in [9], the inhibition is 24%. The inhibition at 0.75 µM in data set [11] was 83%. In data set [12], this molecule had a logP of 5.49.
Turning to `O=C(N[C@@H](Cn1ccnc1)c1ccc(Cl)cc1Cl)c1ccc(-c2nnc(-c3ccc(N4CCOCC4)cc3)o2)cc1`, the inhibition in data set [9] stood at 3%. Moreover, in [11], the inhibition at 0.75 µM came out at 29%. Besides, the logP in data set [12] was 4.45.
Turning to `O=C(N[C@@H](Cn1ccnc1)c1ccc(Cl)cc1Cl)c1ccc(-c2nnc(-c3cccc(-c4ccccn4)c3)o2)cc1`, the CLhep predicted at 0.75 h, 1 µM is 56 mL/min/kg in data set [1], 35 mL/min/kg in data set [4] and 8.06 mL/min/kg in [8]. Further, the results for the t1/2 in data set [2], in [6] and in data set [7] were 0.6 h, 1.58 h and 0.683 h, respectively. Also, the CLint scaled at 0.75 h, 1 µM is 152 mL/min/kg in data set [3], 13.1 mL/min/kg in data set [5] and 68 mL/min/kg in [10]. Besides, in data set [9], the inhibition is 34%. In addition, in data set [11], the inhibition at 0.75 µM turned out to be 77%. The logP in data set [12] is 5.33.
On to `O=C(N[C@@H](Cn1ccnc1)c1ccc(Cl)cc1Cl)c1ccc(-c2nnc(-c3cccc(Br)c3)o2)cc1`, for which the CLhep predicted at 0.75 h, 1 µM in data set [1] is 55 mL/min/kg; in data set [4], 19 mL/min/kg; in data set [8] it was 6.53 mL/min/kg. The figures for the t1/2 in data set [2], in data set [6] and in data set [7] were 0.717 h, 2.2 h and 1.77 h, respectively. The CLint scaled at 0.75 h, 1 µM in data set [3] amounted to 126 mL/min/kg; in data set [5], 9.47 mL/min/kg; in [10], 27 mL/min/kg. Further, the inhibition in data set [9] was 41%. In addition, the inhibition at 0.75 µM in data set [11] amounted to 84%. This molecule returned a logP in data set [12] of 5.4.
Regarding `O=C(N[C@@H](Cn1ccnc1)c1ccc(Cl)cc1Cl)c1ccc(-c2nnc(-c3ccc(-c4ccccn4)cc3F)o2)cc1`, the CLhep predicted at 0.75 h, 1 µM in [1] was 26 mL/min/kg; in data set [4], 29.7 mL/min/kg; in [8], 8.75 mL/min/kg. Further, the t1/2 in data set [2] came out at 2.48 h; in [6] it was 1.38 h; in [7], 0.9 h. In addition, the CLint scaled at 0.75 h, 1 µM was 36.5 mL/min/kg in [3], 15 mL/min/kg in [5] and 51.6 mL/min/kg in data set [10]. For the same molecule, in [9], the inhibition stood at 26%. For the same molecule, in data set [11], the inhibition at 0.75 µM turned out to be 61%. In data set [12], this molecule gave a logP of 5.49.
For `O=C(N[C@@H](Cn1ccnc1)c1ccc(Cl)cc1Cl)c1ccc(-c2nnc(-c3cccc(N4CCOCC4)c3)o2)cc1`, the inhibition in [9] was 15%. Besides, the inhibition at 0.75 µM in data set [11] came out at 58%. This molecule had a logP in data set [12] of 4.45.
